# Tested on: Fibroblast
# Assay: Multiplex assay against human fibroblast
# Assay type: toxicity, cell-based
# Method in brief: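 Imaging took place on a CQ1 microscope at 37°C and 5% CO2 once compound had been added to live cells stained at seeding with Hoechst33342, BioTracker Green Microtubule Cytoskeleton Dye, MitoTracker Red and Annexin V Alexa Fluor 680. CellPathfinder machine-learning gating classed cells as Hoechst high-intensity objects or normal cells, classed normal cells as having healthy, pyknosed or fragmented nuclei, and classed pyknosed cells as mitotic or apoptotic. Tubulin, mitochondrial-mass and membrane-permeability phenotypes are per cents of the healthy-nucleus cells.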
# [1] = 12 h, 1 µM, compound concentration 1 uM, replicate 1
# [2] = 12 h, 1 µM, compound concentration 1 uM, replicate 2
# [3] = 12 h, 10 µM, compound concentration 10 uM, replicate 1
# [4] = 12 h, 10 µM, compound concentration 10 uM, replicate 2
# [5] = 24 h, 1 µM, compound concentration 1 uM, replicate 1
# [6] = 24 h, 1 µM, compound concentration 1 uM, replicate 2
# [7] = 24 h, 10 µM, compound concentration 10 uM, replicate 1
# [8] = 24 h, 10 µM, compound concentration 10 uM, replicate 2
# [9] = 48 h, 1 µM, compound concentration 1 uM, replicate 1
# [10] = 48 h, 1 µM, compound concentration 1 uM, replicate 2
# [11] = 48 h, 10 µM, compound concentration 10 uM, replicate 1
# [12] = 48 h, 10 µM, compound concentration 10 uM, replicate 2
smiles,measurement,setting,value
Cc1ccc(C(=O)Nc2cccc(C(F)(F)F)c2)cc1Nc1nc(-c2cccnc2)nc2c1cnn2C,Population Apoptotic (%),[1],61%
same,Population Fragmented Nuclei (%),[1],34%
same,Population Healthy Nuclei (%),[1],29%
same,Population Hoechst High Intensity Objects (%),[1],10%
same,Population Membrane Permeable-Phenotype (%),[1],28%
same,Population Mitochondria Different-Phenotype (%),[1],3%
same,Population Mitotic Cells (%),[1],38%
same,Population Normal (%),[1],89%
same,Population Pyknosed Nuclei (%),[1],35%
same,Population Tubulin-Different-Phenotype (%),[1],53%
same,Total Cell Count,[1],122
same,Population Apoptotic (%),[2],50%
same,Population Fragmented Nuclei (%),[2],14%
same,Population Healthy Nuclei (%),[2],73%
same,Population Hoechst High Intensity Objects (%),[2],3%
same,Population Membrane Permeable-Phenotype (%),[2],6%
same,Population Mitochondria Different-Phenotype (%),[2],25%
same,Population Mitotic Cells (%),[2],50%
same,Population Normal (%),[2],96%
same,Population Pyknosed Nuclei (%),[2],12%
same,Population Tubulin-Different-Phenotype (%),[2],14%
same,Total Cell Count,[2],101
same,Population Apoptotic (%),[3],65%
same,Population Fragmented Nuclei (%),[3],24%
same,Population Healthy Nuclei (%),[3],33%
same,Population Hoechst High Intensity Objects (%),[3],13%
same,Population Membrane Permeable-Phenotype (%),[3],34%
same,Population Mitochondria Different-Phenotype (%),[3],37%
same,Population Mitotic Cells (%),[3],34%
same,Population Normal (%),[3],86%
same,Population Pyknosed Nuclei (%),[3],41%
same,Population Tubulin-Different-Phenotype (%),[3],88%
same,Total Cell Count,[3],121
same,Population Apoptotic (%),[4],61%
same,Population Fragmented Nuclei (%),[4],18%
same,Population Healthy Nuclei (%),[4],42%
same,Population Hoechst High Intensity Objects (%),[4],8%
same,Population Membrane Permeable-Phenotype (%),[4],78%
same,Population Mitochondria Different-Phenotype (%),[4],92%
same,Population Mitotic Cells (%),[4],38%
same,Population Normal (%),[4],91%
same,Population Pyknosed Nuclei (%),[4],39%
same,Population Tubulin-Different-Phenotype (%),[4],100%
same,Total Cell Count,[4],66
same,Population Apoptotic (%),[5],66%
same,Population Fragmented Nuclei (%),[5],40%
same,Population Healthy Nuclei (%),[5],41%
same,Population Hoechst High Intensity Objects (%),[5],14%
same,Population Membrane Permeable-Phenotype (%),[5],19%
same,Population Mitochondria Different-Phenotype (%),[5],5%
same,Population Mitotic Cells (%),[5],33%
same,Population Normal (%),[5],85%
same,Population Pyknosed Nuclei (%),[5],17%
same,Population Tubulin-Different-Phenotype (%),[5],43%
same,Total Cell Count,[5],142
same,Population Apoptotic (%),[6],27%
same,Population Fragmented Nuclei (%),[6],12%
same,Population Healthy Nuclei (%),[6],72%
same,Population Hoechst High Intensity Objects (%),[6],3%
same,Population Membrane Permeable-Phenotype (%),[6],7%
same,Population Mitochondria Different-Phenotype (%),[6],29%
same,Population Mitotic Cells (%),[6],72%
same,Population Normal (%),[6],96%
same,Population Pyknosed Nuclei (%),[6],14%
same,Population Tubulin-Different-Phenotype (%),[6],16%
same,Total Cell Count,[6],101
same,Population Apoptotic (%),[7],85%
same,Population Fragmented Nuclei (%),[7],27%
same,Population Healthy Nuclei (%),[7],34%
same,Population Hoechst High Intensity Objects (%),[7],10%
same,Population Membrane Permeable-Phenotype (%),[7],42%
same,Population Mitochondria Different-Phenotype (%),[7],44%
same,Population Mitotic Cells (%),[7],14%
same,Population Normal (%),[7],89%
same,Population Pyknosed Nuclei (%),[7],37%
same,Population Tubulin-Different-Phenotype (%),[7],81%
same,Total Cell Count,[7],124
same,Population Apoptotic (%),[8],90%
same,Population Fragmented Nuclei (%),[8],26%
same,Population Healthy Nuclei (%),[8],11%
same,Population Hoechst High Intensity Objects (%),[8],20%
same,Population Membrane Permeable-Phenotype (%),[8],100%
same,Population Mitochondria Different-Phenotype (%),[8],75%
same,Population Mitotic Cells (%),[8],9%
same,Population Normal (%),[8],79%
same,Population Pyknosed Nuclei (%),[8],61%
same,Population Tubulin-Different-Phenotype (%),[8],100%
same,Total Cell Count,[8],77
same,Population Apoptotic (%),[9],42%
same,Population Fragmented Nuclei (%),[9],59%
same,Population Healthy Nuclei (%),[9],36%
same,Population Hoechst High Intensity Objects (%),[9],23%
same,Population Membrane Permeable-Phenotype (%),[9],15%
same,Population Mitochondria Different-Phenotype (%),[9],0%
same,Population Mitotic Cells (%),[9],57%
same,Population Normal (%),[9],76%
same,Population Pyknosed Nuclei (%),[9],4%
same,Population Tubulin-Different-Phenotype (%),[9],59%
same,Total Cell Count,[9],189
same,Population Apoptotic (%),[10],75%
same,Population Fragmented Nuclei (%),[10],65%
same,Population Healthy Nuclei (%),[10],32%
same,Population Hoechst High Intensity Objects (%),[10],22%
same,Population Membrane Permeable-Phenotype (%),[10],12%
same,Population Mitochondria Different-Phenotype (%),[10],3%
same,Population Mitotic Cells (%),[10],25%
same,Population Normal (%),[10],77%
same,Population Pyknosed Nuclei (%),[10],2%
same,Population Tubulin-Different-Phenotype (%),[10],63%
same,Total Cell Count,[10],231
same,Population Apoptotic (%),[11],66%
same,Population Fragmented Nuclei (%),[11],45%
same,Population Healthy Nuclei (%),[11],38%
same,Population Hoechst High Intensity Objects (%),[11],21%
same,Population Membrane Permeable-Phenotype (%),[11],40%
same,Population Mitochondria Different-Phenotype (%),[11],18%
same,Population Mitotic Cells (%),[11],33%
same,Population Normal (%),[11],78%
same,Population Pyknosed Nuclei (%),[11],16%
same,Population Tubulin-Different-Phenotype (%),[11],88%
same,Total Cell Count,[11],165
same,Population Apoptotic (%),[12],60%
same,Population Fragmented Nuclei (%),[12],56%
same,Population Hoechst High Intensity Objects (%),[12],25%
same,Population Membrane Permeable-Phenotype (%),[12],14%
same,Population Mitochondria Different-Phenotype (%),[12],64%
same,Population Mitotic Cells (%),[12],40%
same,Population Normal (%),[12],74%
same,Population Pyknosed Nuclei (%),[12],4%
same,Population Tubulin-Different-Phenotype (%),[12],95%
same,Total Cell Count,[12],146
CCCS(=O)(=O)c1nc(NC2CC2)cc(-c2ccc3c(ccn3C3CC(C)(C)NC(C)(C)C3)c2)n1,Population Apoptotic (%),[1],41%
same,Population Fragmented Nuclei (%),[1],27%
same,Population Healthy Nuclei (%),[1],42%
same,Population Hoechst High Intensity Objects (%),[1],11%
same,Population Membrane Permeable-Phenotype (%),[1],22%
same,Population Mitochondria Different-Phenotype (%),[1],0%
same,Population Mitotic Cells (%),[1],58%
same,Population Normal (%),[1],88%
same,Population Pyknosed Nuclei (%),[1],30%
same,Population Tubulin-Different-Phenotype (%),[1],35%
same,Total Cell Count,[1],107
same,Population Apoptotic (%),[2],38%
same,Population Fragmented Nuclei (%),[2],14%
same,Population Healthy Nuclei (%),[2],71%
same,Population Hoechst High Intensity Objects (%),[2],5%
same,Population Membrane Permeable-Phenotype (%),[2],5%
same,Population Mitochondria Different-Phenotype (%),[2],41%
same,Population Mitotic Cells (%),[2],61%
same,Population Normal (%),[2],94%
same,Population Pyknosed Nuclei (%),[2],13%
same,Population Tubulin-Different-Phenotype (%),[2],29%
same,Total Cell Count,[2],1044
same,Population Apoptotic (%),[3],71%
same,Population Fragmented Nuclei (%),[3],42%
same,Population Healthy Nuclei (%),[3],4%
same,Population Hoechst High Intensity Objects (%),[3],10%
same,Population Membrane Permeable-Phenotype (%),[3],60%
same,Population Mitochondria Different-Phenotype (%),[3],0%
same,Population Mitotic Cells (%),[3],28%
same,Population Normal (%),[3],89%
same,Population Pyknosed Nuclei (%),[3],53%
same,Population Tubulin-Different-Phenotype (%),[3],40%
same,Total Cell Count,[3],124
same,Population Apoptotic (%),[4],92%
same,Population Fragmented Nuclei (%),[4],75%
same,Population Hoechst High Intensity Objects (%),[4],7%
same,Population Membrane Permeable-Phenotype (%),[4],100%
same,Population Mitochondria Different-Phenotype (%),[4],38%
same,Population Mitotic Cells (%),[4],7%
same,Population Normal (%),[4],92%
same,Population Pyknosed Nuclei (%),[4],19%
same,Population Tubulin-Different-Phenotype (%),[4],84%
same,Total Cell Count,[4],101
same,Population Apoptotic (%),[5],42%
same,Population Fragmented Nuclei (%),[5],33%
same,Population Healthy Nuclei (%),[5],39%
same,Population Hoechst High Intensity Objects (%),[5],15%
same,Population Membrane Permeable-Phenotype (%),[5],23%
same,Population Mitochondria Different-Phenotype (%),[5],13%
same,Population Mitotic Cells (%),[5],57%
same,Population Normal (%),[5],84%
same,Population Pyknosed Nuclei (%),[5],27%
same,Population Tubulin-Different-Phenotype (%),[5],39%
same,Total Cell Count,[5],114
same,Population Apoptotic (%),[6],22%
same,Population Fragmented Nuclei (%),[6],15%
same,Population Healthy Nuclei (%),[6],66%
same,Population Hoechst High Intensity Objects (%),[6],5%
same,Population Membrane Permeable-Phenotype (%),[6],10%
same,Population Mitochondria Different-Phenotype (%),[6],21%
same,Population Mitotic Cells (%),[6],77%
same,Population Normal (%),[6],94%
same,Population Pyknosed Nuclei (%),[6],18%
same,Population Tubulin-Different-Phenotype (%),[6],29%
same,Total Cell Count,[6],1113
same,Population Apoptotic (%),[7],76%
same,Population Fragmented Nuclei (%),[7],38%
same,Population Healthy Nuclei (%),[7],11%
same,Population Hoechst High Intensity Objects (%),[7],19%
same,Population Membrane Permeable-Phenotype (%),[7],63%
same,Population Mitochondria Different-Phenotype (%),[7],0%
same,Population Mitotic Cells (%),[7],24%
same,Population Normal (%),[7],80%
same,Population Pyknosed Nuclei (%),[7],50%
same,Population Tubulin-Different-Phenotype (%),[7],54%
same,Total Cell Count,[7],123
same,Population Apoptotic (%),[8],90%
same,Population Fragmented Nuclei (%),[8],73%
same,Population Healthy Nuclei (%),[8],10%
same,Population Hoechst High Intensity Objects (%),[8],7%
same,Population Membrane Permeable-Phenotype (%),[8],96%
same,Population Mitochondria Different-Phenotype (%),[8],75%
same,Population Mitotic Cells (%),[8],10%
same,Population Normal (%),[8],92%
same,Population Pyknosed Nuclei (%),[8],15%
same,Population Tubulin-Different-Phenotype (%),[8],96%
same,Total Cell Count,[8],104
same,Population Apoptotic (%),[9],58%
same,Population Fragmented Nuclei (%),[9],34%
same,Population Healthy Nuclei (%),[9],36%
same,Population Hoechst High Intensity Objects (%),[9],20%
same,Population Membrane Permeable-Phenotype (%),[9],16%
same,Population Mitochondria Different-Phenotype (%),[9],10%
same,Population Mitotic Cells (%),[9],41%
same,Population Normal (%),[9],79%
same,Population Pyknosed Nuclei (%),[9],28%
same,Population Tubulin-Different-Phenotype (%),[9],60%
same,Total Cell Count,[9],105
same,Population Apoptotic (%),[10],75%
same,Population Fragmented Nuclei (%),[10],46%
same,Population Healthy Nuclei (%),[10],49%
same,Population Hoechst High Intensity Objects (%),[10],8%
same,Population Membrane Permeable-Phenotype (%),[10],26%
same,Population Mitochondria Different-Phenotype (%),[10],12%
same,Population Mitotic Cells (%),[10],25%
same,Population Normal (%),[10],91%
same,Population Pyknosed Nuclei (%),[10],3%
same,Population Tubulin-Different-Phenotype (%),[10],46%
same,Total Cell Count,[10],110
same,Population Apoptotic (%),[11],76%
same,Population Fragmented Nuclei (%),[11],59%
same,Population Healthy Nuclei (%),[11],25%
same,Population Hoechst High Intensity Objects (%),[11],39%
same,Population Membrane Permeable-Phenotype (%),[11],76%
same,Population Mitochondria Different-Phenotype (%),[11],4%
same,Population Mitotic Cells (%),[11],23%
same,Population Normal (%),[11],60%
same,Population Pyknosed Nuclei (%),[11],15%
same,Population Tubulin-Different-Phenotype (%),[11],61%
same,Total Cell Count,[11],137
same,Population Apoptotic (%),[12],75%
same,Population Fragmented Nuclei (%),[12],78%
same,Population Healthy Nuclei (%),[12],15%
same,Population Hoechst High Intensity Objects (%),[12],37%
same,Population Membrane Permeable-Phenotype (%),[12],33%
same,Population Mitochondria Different-Phenotype (%),[12],9%
same,Population Mitotic Cells (%),[12],25%
same,Population Normal (%),[12],62%
same,Population Pyknosed Nuclei (%),[12],5%
same,Population Tubulin-Different-Phenotype (%),[12],42%
same,Total Cell Count,[12],215

# From ChEMBL document CHEMBL4689842, “EUbOPEN Chemogenomics Library wave 1” (2021)
